Active and inactive are the calls of the source. The calls are words filed in the database; no cut-off is given here.
Key:
[1] = Ratio of the dose (D500,peroral administration) elevating the rat heart rate to 500 bpm to the GDP ED50.; assay type: functional
Method in brief: (§1)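 Rats held at 29 °C for 2 weeks, groups of six dosed (sc or po) at the BAT GDP ED50, then at rising multiples of it. Heart rate read 15–30 min after dosing until ≥500 bpm, giving D500; vehicle control group of six. Index = D500 divided by GDP-binding ED50 from cold-adapted rats.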

[2] = target: Beta-3 adrenergic receptor (Rattus norvegicus) (UniProt P26255); test: Inhibition of beta-3 adrenergic receptor GDP binding in rat brown adipose tissue on oral administration relative to isoprenaline; assay type: tissue-based
Beta-3 adrenergic receptor (Rattus norvegicus), sequence (P26255 whole entry): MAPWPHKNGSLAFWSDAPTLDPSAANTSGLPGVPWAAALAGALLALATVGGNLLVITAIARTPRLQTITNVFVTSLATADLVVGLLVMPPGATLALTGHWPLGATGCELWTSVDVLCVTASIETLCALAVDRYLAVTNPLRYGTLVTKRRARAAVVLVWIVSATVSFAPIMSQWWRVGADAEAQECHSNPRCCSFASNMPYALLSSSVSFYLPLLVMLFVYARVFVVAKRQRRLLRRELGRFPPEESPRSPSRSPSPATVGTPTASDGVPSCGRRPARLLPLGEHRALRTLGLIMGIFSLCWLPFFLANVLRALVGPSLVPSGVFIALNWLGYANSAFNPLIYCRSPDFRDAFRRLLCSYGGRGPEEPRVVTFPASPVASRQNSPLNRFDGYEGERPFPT
Method in brief: (§2)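 Rats cold-adapted at 4 °C for 4 days, then kept at 23 °C for 2 days; next day dosed sc or po in 0.45% aqueous NaCl/0.25% w/v Polysorbate 80, 0.1–10 mg kg-1, n=6 per group. Interscapular BAT taken 1 h later, mitochondria by differential centrifugation, GDP binding measured. Expressed relative to isoprenaline sulfate 1 mg kg-1; ED50 by linear regression.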

[3] = target: Beta-3 adrenergic receptor (Rattus norvegicus) (UniProt P26255); test: Dose necessary to produce 50% of the isoprenaline effect to inhibit GDP binding to beta-3 adrenergic receptor in brown adipose tissue(BAT mitochondria) of rats after subcutaneous administration; not active; method in brief: as §2
[4] = Ratio of the dose (D500,subcutaneous administration) elevating the rat heart rate to 500 bpm to the GDP ED50; assay type: functional; method in brief: as §1

Row | Structure (SMILES) | ED50 [2] [mg/kg] | ED50 [3] | SI [1] | SI [4]
1 | CCOC(=O)COc1ccc(OCCNCC(O)COc2ccccc2)cc1 (centres undefined) | – | – | > 100 | –
2 | CC(C)OC(=O)COc1ccc(OCCNCC(O)COc2ccccc2)cc1 (centres undefined) | – | – | > 10 | –
3 | COC(=O)COc1cccc(OCCNCC(O)COc2ccccc2F)c1.Cl (centres undefined) | – | – | > 10 | –
4 | COC(=O)COc1ccc(CC(C)NCC(O)c2cccc(Cl)c2)cc1 (centres undefined) | 0.007 | – | > 100 | –
5 | CC(C)NC[C@H](O)COc1ccc(O)cc1 [PRENALTEROL] | – | – | – | < 1
6 | COC(=O)COc1ccc(OCC(C)NCC(O)COc2ccccc2)cc1.O (centres undefined) | – | – | > 10 | –
7 | COC(=O)c1ccc(CC(C)NCC(O)c2ccccc2)cc1 (centres undefined) | 0.94 | – | > 10 | –

Second part, led by results:

Row | ED50 [2] [mg/kg] | ED50 [3] | Structure (SMILES) | SI [1] | SI [4]
8 | 0.54 | – | COC(=O)COc1ccc(OCCNCC(O)COc2ccccc2F)cc1.Cl (centres undefined) | > 100 | –
9 | 0.078 | – | COC(=O)COc1ccc(CCNCC(O)COc2ccccc2)cc1 (centres undefined) | > 100 | –
10 | – | inactive | COC(=O)COc1ccc(C(=O)NCCNCC(O)COc2ccccc2)cc1 (centres undefined) | – | –
11 | 5.28 | – | COC(=O)COc1cccc(OCCNCC(O)COc2ccccc2)c1 (centres undefined) | > 10 | –
12 | 0.45 | – | Cl.O=C(O)COc1ccc(OCCNC[C@H](O)COc2ccccc2)cc1 | > 22 | –
13 | 0.25 | – | CC(C)(C)OC(=O)COc1ccc(OCCNCC(O)COc2ccccc2)cc1 (centres undefined) | > 100 | –
14 | 0.12 | – | COC(=O)COc1ccc(OCCNCC(O)COc2ccccc2)cc1 (centres undefined) | > 100 | –
15 | 3.5 | – | O=C(O)COc1ccc(OCCNCC(O)COc2ccccc2)cc1 (centres undefined) | > 62 | –
